How the values were obtained:
[1] = target: T1, Cytochrome P450 2C8 (Homo sapiens, UniProt P10632); experiment: Inhibition of CYP2C8 (unknown origin) upto 25 uM; assay type: ADME
T1 sequence (P10632 whole entry): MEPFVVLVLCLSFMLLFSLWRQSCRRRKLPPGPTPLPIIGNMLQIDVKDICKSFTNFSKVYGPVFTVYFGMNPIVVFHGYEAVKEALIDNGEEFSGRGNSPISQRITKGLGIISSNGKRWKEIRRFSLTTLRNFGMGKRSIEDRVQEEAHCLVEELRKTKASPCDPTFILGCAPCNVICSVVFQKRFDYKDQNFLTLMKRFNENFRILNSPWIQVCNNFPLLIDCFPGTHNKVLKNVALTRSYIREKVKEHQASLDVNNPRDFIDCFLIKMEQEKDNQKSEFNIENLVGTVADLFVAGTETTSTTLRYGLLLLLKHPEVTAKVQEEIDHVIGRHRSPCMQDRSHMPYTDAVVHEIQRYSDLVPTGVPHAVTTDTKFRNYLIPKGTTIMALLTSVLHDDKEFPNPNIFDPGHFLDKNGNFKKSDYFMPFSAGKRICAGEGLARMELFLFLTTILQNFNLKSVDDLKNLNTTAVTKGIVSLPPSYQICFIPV

[2] = Free plasma concentration in rat at 1 mg/kg, po after 2 hrs by ex vivo equilibrium dialysis; assay type: ADME, organism-based
Summary of the method: (§1)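 Male Sprague–Dawley rats were dosed orally at 1–100 mg/kg, and total plasma concentration was measured at 1 and 2 h. This was multiplied by fraction unbound from ex vivo equilibrium dialysis; mean ± SEM, n = 3 animals.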

[3] = target: hERG (KCNH2) (Homo sapiens, UniProt Q12809); experiment: Inhibition of human ERG at 30 uM
Chain of hERG (KCNH2) (Q12809 whole entry): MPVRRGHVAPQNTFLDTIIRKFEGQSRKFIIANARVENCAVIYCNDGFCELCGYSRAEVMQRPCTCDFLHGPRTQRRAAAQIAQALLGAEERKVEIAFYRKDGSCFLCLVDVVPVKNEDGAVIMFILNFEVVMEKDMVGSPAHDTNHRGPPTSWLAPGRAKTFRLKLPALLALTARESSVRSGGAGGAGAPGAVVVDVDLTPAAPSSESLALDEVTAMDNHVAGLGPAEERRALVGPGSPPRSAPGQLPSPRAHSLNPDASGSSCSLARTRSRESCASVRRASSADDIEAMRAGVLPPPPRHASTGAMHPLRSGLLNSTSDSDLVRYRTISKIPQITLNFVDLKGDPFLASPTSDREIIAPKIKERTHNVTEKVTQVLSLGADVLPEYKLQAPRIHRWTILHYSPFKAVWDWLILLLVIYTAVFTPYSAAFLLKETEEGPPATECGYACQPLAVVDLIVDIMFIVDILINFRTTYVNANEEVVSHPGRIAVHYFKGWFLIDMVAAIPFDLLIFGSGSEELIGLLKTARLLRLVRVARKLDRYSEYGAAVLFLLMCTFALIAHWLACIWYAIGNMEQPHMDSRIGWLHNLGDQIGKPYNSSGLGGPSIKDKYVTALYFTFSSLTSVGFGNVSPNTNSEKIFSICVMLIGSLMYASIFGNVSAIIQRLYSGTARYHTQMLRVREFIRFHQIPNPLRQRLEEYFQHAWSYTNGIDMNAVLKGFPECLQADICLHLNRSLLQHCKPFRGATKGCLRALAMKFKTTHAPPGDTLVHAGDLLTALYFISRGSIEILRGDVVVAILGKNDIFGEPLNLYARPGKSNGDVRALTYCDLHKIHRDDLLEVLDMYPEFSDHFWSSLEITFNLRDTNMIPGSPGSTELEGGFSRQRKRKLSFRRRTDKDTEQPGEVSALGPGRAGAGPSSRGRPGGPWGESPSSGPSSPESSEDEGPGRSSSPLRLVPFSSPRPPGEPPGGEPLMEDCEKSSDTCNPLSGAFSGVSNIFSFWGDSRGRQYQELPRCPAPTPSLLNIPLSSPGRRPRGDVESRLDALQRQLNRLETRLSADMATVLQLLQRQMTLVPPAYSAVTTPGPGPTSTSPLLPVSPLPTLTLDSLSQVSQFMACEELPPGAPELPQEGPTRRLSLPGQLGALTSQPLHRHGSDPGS
Summary of the method: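 hERG channel inhibition was measured at 30 μM.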

[4] = Inhibition of BzATP-induced IL-1beta in mouse primary microglia cells primed with LPS measured after repeated BzATP treatment by microplate reader; assay type: functional, tissue-based
Summary of the method: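 Cortical microglia from rat (P3 pups) or mouse were plated 1 day before assay and primed with 3 EU/mL LPS for 3.5 h. Compound was added for 30 min, then BzATP (1 mM) for 30 min at 37 °C. IL-1β was measured by MesoScale assay, normalised to BCA protein, and given as mean ± SD.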

[5] = Tmax in male rat at 150 mg/kg, po after 7 days; assay type: ADME, organism-based; settings: in vivo, time 7 day
[6] = Metabolic stability in rat hepatocytes assessed as intrinsic clearance at 1 uM measured after 2 hrs; assay type: ADME, cell-based, Hepatocyte; settings: read-out: CLH (converted)
[7] = Inhibition of BzATP-induced current in rat primary microglia cells measured after repeated BzATP treatment at -60 mV at 10 nM by whole cell patch clamp assay relative to control; assay type: functional
Summary of the method: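 Rat primary microglia were whole-cell patch-clamped at −60 mV (external pH 7.4 with 1.8 mM CaCl2; CsCl/EGTA internal pH 7.2). Currents came from 10 s applications of 300 μM BzATP, applied repeatedly. Compound was applied by gravity via capillary for 60 s, and inhibition was taken relative to the control response.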

[8] = Cmax in female mouse at 100 mg/kg, po after 14 days; settings: in vivo
[9] = Free plasma concentration in rat at 10 mg/kg, po after 2 hrs by ex vivo equilibrium dialysis; assay type: ADME, organism-based; summary of the method: as §1

O=C(NC[C@H](c1ccc(Cl)cc1)N1CCOCC1)c1sc(-c2ncccn2)nc1C(F)(F)F
inhibition (INH) [1]: Not Active | Cp(f) [2]: 0.0228 µM | inhibition at 30 µM [3]: 44% | IC50 [4]: 26 nM | Tmax [5]: 4 h | CLint scaled at 1 µM [6]: 80 mL/min/kg | inhibition at 0.01 µM [7]: 31% | Cmax [8]: 61.6 µM | Cp(f) [9]: 0.164 µM

Source: ChEMBL document CHEMBL5055621, “Synthesis and Characterization of the Novel Rodent-Active and CNS-Penetrant P2X7 Receptor Antagonist Lu AF27139” (J Med Chem, 2021)
